Source: PubChem BioAssay
SMARCA2 activ: activators of SMARCA2 function. MG213 cells, MMTV-luciferase reporter, dexamethasone, overnight. activation, % at 9.1 µM. actives 1% (n = 370,000). AID 652017; in the data active = activation above about 7.8%;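 also: 0% = vehicle wells and 100% = reference activator wells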
CR mimetic SO: lowers age-related superoxide in aged yeast cells. S. cerevisiae aged cells, superoxide DHE fluorescence; hits give low values. superoxide response (% of plate mean), % at 10 µM. actives 0.18% (n = 330,000). AID 2690;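 active = superoxide response under a set limit, about three screen SD below normal, cut at about 65% in these data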;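 also: yeast aged for seven days with compound at 30 °C before DHE staining; 100% = average MFI of all compound-treated wells on the plate with controls excluded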
AHR act: activators of human aryl hydrocarbon receptor; AHR-responsive luciferase reporter cells, luminescence; activation, % at 5 µM; actives 2.5% (n = 320,000); AID 2796; in the data active = activation above about 47%;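 also: 0% = vehicle wells and 100% = reference agonist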
SR-BI HDL uptake: mouse SR-BI HDL lipid transfer inhibition; AID 488896; Q61009; ldlA[mSR-BI] CHO cells, DiI-HDL uptake fluorescence, 3 h; inhibition, % at 12.5 µM; actives 0.96% (n = 320,000);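 active = mean replicate inhibition of at least 70% and a set share of replicates each scoring 70 or more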;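 also: 0% = median of neutral control wells and 100% = median of positive control wells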
Target sequence (Q61009 whole entry, looked up): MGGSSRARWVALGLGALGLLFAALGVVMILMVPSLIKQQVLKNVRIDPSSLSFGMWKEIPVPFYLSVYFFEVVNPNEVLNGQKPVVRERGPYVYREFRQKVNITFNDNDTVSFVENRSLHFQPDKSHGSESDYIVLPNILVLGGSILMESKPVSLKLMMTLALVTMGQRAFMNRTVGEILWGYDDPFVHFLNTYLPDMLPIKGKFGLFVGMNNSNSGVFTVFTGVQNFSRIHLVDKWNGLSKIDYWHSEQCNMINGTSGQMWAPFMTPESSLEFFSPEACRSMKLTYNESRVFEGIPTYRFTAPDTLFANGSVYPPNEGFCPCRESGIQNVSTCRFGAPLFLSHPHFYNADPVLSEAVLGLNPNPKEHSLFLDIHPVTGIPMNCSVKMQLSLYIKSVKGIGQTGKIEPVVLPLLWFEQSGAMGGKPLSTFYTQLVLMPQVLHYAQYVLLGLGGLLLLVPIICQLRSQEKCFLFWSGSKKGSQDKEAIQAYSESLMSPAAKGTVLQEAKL
Hep lipid drop: modulators of hepatic lipid droplet formation; AML12 mouse hepatocytes, oleate lipid droplets, BODIPY imaging; inhibition, % at 6.5 µM; actives 0.4% (n = 240,000); AID 1656;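 active = lipid droplet intensity inhibited by at least 50%, with more than 500 cells counted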
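Test system: AML12 hepatocytes (mouse); reagent: oleate loading, 100 µM; dosing: one dose, 6.5 µM compound; incubation: overnight exposure; signal: fluorescence imaging, 20x objective, two fields per well; read-out basis: % inhibition of corrected integrated BODIPY droplet signal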
SR-BI uptake up: SR-BI HDL lipid transfer activation; AID 504775; CHO ldlA[mSR-BI] cells, DiI-HDL uptake fluorescence, 3 h; 100 = double the neutral-control signal; actives 0.096% (n = 320,000); activation, % at 12.5 µM;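 active = mean replicate activation of at least 60% and every replicate at or above 60%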;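 also: 0% = median plate neutral-control signal and 100% = twice that signal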
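Material: SR-BI-overexpressing, LDLR-lacking CHO cells | Dosing: Single compound concentration, delivered by pin transfer | Probe or stimulus: Labelled HDL, 10 µg/mL | Signal: Bottom-read cell fluorescence after medium removal, ex 550/em 595 nm | Schedule: 3 h, 37 °C | Evaluation: HDL uptake via cellular fluorescence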
SMARCA2 act conf: confirmation of SMARCA2 (BRM) function activators | shares compounds with SMARCA2 activ | MG213 cells, MMTV-luciferase with dexamethasone, luminescence, overnight; MG213 cells expressing E1A, Rb sequestered; DMSO wells 0%, reference activator 100% | activation, % at 9.1 µM | actives 30% (n = 3,500) | AID 652260;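 active = activation above its plate's cutoff, the mean activation of tested wells plus 3 SD, cut at about 7.9% in these data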
GAL4-VP16 Luc: activates GAL4-VP16 luciferase, flagging SMARCA2 activator hits; activation, % at 9.1 µM; shares compounds with SMARCA2 activ; HEK293 GAL4-VP16 pG5luc reporter, luciferase luminescence; scaled: DMSO wells 0%, SAHA wells 100%; actives 41% (n = 3,500);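 active = activation above the solvent-only control well mean plus 3 SD, averaged across control plates, cut at about 5.2% in these data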
Numbers without * were called inactive; . = no result shown. Rows were chosen to be rich in hits. Some 4.3% of all compounds tested hit in one or more screens of this group.

SMILES | SMARCA2 activ | CR mimetic SO | AHR act | SR-BI HDL uptake | Hep lipid drop | SR-BI uptake up | SMARCA2 act conf | GAL4-VP16 Luc
CCCCCCC(=O)NC1CCCCN(C)C1=O (stereo unspecified) | 1 | . | . | . | . | . | . | .
COc1ccc2nc(-c3ccco3)c(-c3ccco3)nc2c1 | 11* | 98 | 15 | 11 | 23 | -11 | -7 | 9.2*
Cc1ccc(C(=O)c2cnc3cc4c(cc3c2S(=O)(=O)c2ccccc2)OCCO4)cc1 | 9.5* | 110 | 2 | -6 | -1 | 6 | 0 | 5.5*
COc1ccc(C(=O)N/N=C/c2ccc(N3CCOCC3)s2)cc1OC | 8.4* | 78 | 15 | 13 | . | -13 | -2 | -1
Nc1ccc2c(c1)C(=O)c1cc(N)c(Cl)cc1-2 | 11* | . | . | 16 | . | -16 | 11* | 3
Cc1ccc(SCc2cn3c(C)csc3n2)cc1 | 10* | 87 | 33 | -4 | 5 | 4 | 4 | 8.8*
Cc1ccc(S(=O)(=O)N(C)Cc2ccc(C(=O)N/N=C3\CC(=O)CC(C)(C)C3)cc2)cc1 | 10* | 93 | 3 | -13 | 13 | 13 | -1 | 0
Cc1cc2nc(-c3ccccc3)cc(=O)n2[nH]1 | 1 | 114 | 3 | 9 | -13 | -9 | . | .
O=C(Nc1nc2ncccn2c1-c1ccc(F)c(F)c1)c1ccc(F)cc1 | -4 | . | . | . | . | . | . | .
Cc1[nH]c(C)c(S(=O)(=O)Nc2ccc(F)cc2Cl)c1C(=O)N1CCCC1 | 9.0* | 88 | -2 | -8 | -1 | 8 | -5 | -1
COC(=O)C1=C(C)N(Cc2ccc(C(F)(F)F)cc2)C(=NCc2ccccc2C(F)(F)F)NC1c1ccccc1C(F)(F)F (stereo unspecified) | -4 | . | . | . | . | . | . | .
O=C1N/C(=C/c2ccc(N3CCOCC3)o2)C(=O)N1c1ccccc1 | 14* | 118 | 2 | -22 | 6 | 22 | 3 | 2
O=C(Oc1ccc2ccccc2c1Cl)N1CCCCCC1 | 9.3* | 95 | 2 | -10 | -53 | 10 | 5 | 24*
Cc1ccc(/C=C2/CCc3c([nH]c4ccccc34)C2=O)cc1 | 8.2* | 101 | 13 | -9 | . | 9 | 3 | 11*
COc1ccc(NC(=O)CSc2nnc3ccc(-c4cccnc4)nn23)c(OC)c1 | -1 | 102 | 5 | -23 | . | 23 | . | .
COc1ccc(Nc2nc(N)c3ccccc3n2)c(OC)c1 | 11* | 103 | . | 9 | . | -9 | 9.0* | 7.5*
CCOC(=O)[C@]12CCCCC/C=C\1N(Cc1ccc(OC)cc1)C(=O)[C@H]2CC(=O)NCC12CC3CC(CC(C3)C1)C2 | -4 | . | . | . | . | . | . | .
CN1OC[C@@H]2CN(C(=O)CCc3ccccc3)[C@H](c3ccc(-n4ccnc4)cc3)C[C@@H]21 | -1 | . | . | . | . | . | . | .
CCc1ccc(C(=O)CN2C(=O)NC(C)(c3ccc(C)cc3)C2=O)cc1 (stereo unspecified) | 9.1* | 84 | 5 | -32 | -2 | 32 | 6 | 0
N#C/C(=C1\CCCN1)c1ccc2ccccc2n1 | 1 | 105 | 21 | 42 | . | -42 | . | .
CCOc1cc(C2NN=C(c3ccccc3)S2)ccc1OCc1ccc(F)cc1 (stereo unspecified) | 14* | 88 | 15 | 58 | 25 | -58 | -3 | 9.3*
O=C(COc1ccccc1)NNC(=O)c1cc2ccccc2o1 | 9.6* | 101 | -1 | -10 | 2 | 10 | 1 | 2
O=S(=O)(Nc1cccc2cccnc12)c1ccccc1 | -9 | 103 | -2 | -5 | -15 | 5 | . | .
COc1ccc(-c2cnc3c(NC=O)cc(-c4ccc(S(C)(=O)=O)cc4)cn23)cc1OC | 11* | . | . | . | . | . | 11* | 4
CN1CCCN(C(=O)C2CCCN(C(=O)c3ccc4c(c3)NC(=O)CS4)C2)CC1 (stereo unspecified) | 2 | . | . | . | . | . | . | .
SMILES | SMARCA2 activ | CR mimetic SO | AHR act | SR-BI HDL uptake | Hep lipid drop | SR-BI uptake up | SMARCA2 act conf | GAL4-VP16 Luc
CCOC(=O)Nc1ccc2c(c1)[C@]1(CC(=O)N(CC(C)C)C1c1ccccc1)C(=O)N2C (stereo partly specified) | -2 | . | . | . | . | . | . | .
O=C(N/N=C/c1cc2c(cc1Cl)OCO2)c1ccccn1 | 5 | 101 | 21 | 51 | . | -51 | . | .
COc1ccc(C(=O)NNC(=S)NC(=O)c2cccc([N+](=O)[O-])c2)cc1 | -3 | 135 | 2 | 1 | . | -1 | . | .
CCOC(=O)N[C@H](C(=O)N1CCC[C@H]1C(=O)NC1CCCC1)C1CCCCC1 | -2 | . | . | . | . | . | . | .
Cc1cc(NC(=O)c2c(Br)cnn2C)no1 | -4 | . | . | -27 | -2 | 27 | . | .
CC1=NN(C(N)=S)C(=O)C1N=Nc1ccc(Br)cc1 (stereo unspecified) | 4 | 100 | . | 14 | -17 | -14 | . | .
CCOc1ccccc1NS(=O)(=O)c1ccc2c(c1)n(C)c(=O)c(=O)n2C | 12* | 102 | 0 | -2 | 8 | 2 | 3 | 1
CCOc1ccccc1OCCC(=O)Nc1ccc2c(c1)OCO2 | -5 | 86 | 17 | -2 | . | 2 | . | .
